One block for each compound: values may come before it. Active and inactive are the calls of the source. No cut-off for these calls is given here.
Experiments:
[1] = biological target: T1, Matrix metalloproteinase-9 (Homo sapiens, UniProt P14780); experiment: Inhibition of MMP9 in human A549 cells assessed as decrease in gelatin digestion incubated for 24 hrs by coomassie brilliant blue staining-based zymographic assay; assay type: cell-based
How it was run: (§1)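 A549 cells treated 24 h at 1, 5, 10 µM; culture supernatants electrophoresed on gelatin-containing SDS-PAGE, gels washed three times in 0.25% triton, then incubated 48 h at 37°C in 50 mM Tris-HCl pH 7.5 with 0.15 M NaCl, 5 mM CaCl2, 0.05% NaN3 to reveal gelatinolytic activity.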

A549 [2] = experiment: Down regulation of MMP9 expression in human A549 cells incubated for 24 hrs by Western blot analysis; assay type: functional, cell-based
How it was run: (§2)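 A549 cells treated 24 h at 1, 5 and 10 µM; lysates run on SDS-PAGE, transferred to PVDF, blocked in 10% dry milk/TBST, probed with rabbit anti-MMP-2, anti-MMP-9 or anti-GAPDH, then secondary antibodies and imaged.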

[3] = biological target: T2, 72 kDa type IV collagenase (Homo sapiens, UniProt P08253); experiment: Inhibition of recombinant human MMP2 at 10 uM using thiopeptide as substrate preincubated for 30 mins followed by substrate addition and measured every min for 20 mins by colorimetric assay relative to control
How it was run: (§3)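 Colorimetric kit assay: human recombinant enzyme plus inhibitor in assay buffer for 30 min at 37 °C, then chromogenic MMP substrate added; A412 recorded each minute over 20 min. Enzyme-free blanks and inhibitor-free controls included.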
Target sequence in this assay (P08253 110-660 limits assumed): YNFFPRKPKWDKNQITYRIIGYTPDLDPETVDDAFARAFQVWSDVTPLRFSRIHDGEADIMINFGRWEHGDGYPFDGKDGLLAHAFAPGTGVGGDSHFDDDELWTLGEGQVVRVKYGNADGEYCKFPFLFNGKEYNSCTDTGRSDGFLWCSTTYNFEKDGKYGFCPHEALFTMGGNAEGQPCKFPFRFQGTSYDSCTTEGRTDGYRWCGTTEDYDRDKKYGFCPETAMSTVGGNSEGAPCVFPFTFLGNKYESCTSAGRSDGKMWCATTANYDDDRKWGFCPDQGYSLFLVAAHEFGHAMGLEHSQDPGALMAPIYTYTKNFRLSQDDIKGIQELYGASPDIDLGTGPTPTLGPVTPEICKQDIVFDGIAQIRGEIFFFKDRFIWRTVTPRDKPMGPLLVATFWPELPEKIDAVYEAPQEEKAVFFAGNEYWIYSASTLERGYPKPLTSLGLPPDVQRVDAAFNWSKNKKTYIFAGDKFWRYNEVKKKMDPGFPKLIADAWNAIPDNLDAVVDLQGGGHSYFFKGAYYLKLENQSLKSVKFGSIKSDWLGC

K562 = experiment: Antiproliferative activity against human K562 cells assessed as reduction in cell viability incubated for 48 hrs by MTT assay; assay type: functional, cell-based; details: K562, 48 h
How it was run: (§4)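 Cells grown in RPMI1640 with 10% FBS at 37°C, 5% CO2; seeded at 4000-5000 cells/well for 8 h, then exposed to a range of compound concentrations for 48 h. MTT added for 4 h, formazan dissolved in DMSO, absorbance at 570 nm; IC50 calculated from inhibition ratios.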

A549 [4] = experiment: Induction of apoptosis in human A549 cells assessed as viable cells at 5 uM incubated for 48 hrs by annexin V FITC and propidium iodide based flow cytometry (reference value: 94.7 %); assay type: functional; details: A549, 48 h, read-out: Activity
How it was run: (§5)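 A549 cells (1×10^5 cells/mL) treated 48 h at 0, 1, 5 or 10 µM; harvested, washed in cold PBS, resuspended in binding buffer with annexin V-FITC and PI, 15 min at room temperature in the dark, then analysed by flow cytometry.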

A549 [5] = experiment: Inhibition of cell migration in human A549 cells incubated for 24 hrs by crystal violet staining based transwell migration assay; assay type: functional
How it was run: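 A549 cells pretreated 24 h with compound (1, 5, 10 µM), harvested into serum-free RPMI1640; 30,000 cells placed in upper transwell chamber, lower chamber RPMI1640 + 10% FBS as chemoattractant. Migration 24 h at 37°C, 5% CO2; cells fixed MeOH/acetic acid (3:1), upper side wiped, underside stained 0.1% crystal violet and counted. Three repeats, mean ± SEM.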

[6] = biological target: T2, 72 kDa type IV collagenase; experiment: Inhibition of MMP2 in human A549 cells assessed as decrease in gelatin digestion incubated for 24 hrs by coomassie brilliant blue staining-based zymographic assay; assay type: cell-based; how it was run: as §1
Target sequence in this assay (P08253 110-660 limits assumed): as above

HUVEC [7] = experiment: Antiangiogenic activity in HUVEC assessed as inhibition of tuber formation at 10 uM incubated for 24 hrs by matrigel-based inverted microscopy; assay type: functional, cell-based; details: Homo sapiens
How it was run: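 HUVEC treated with compound for 24 h in serum-free RPMI1640, harvested and layered onto undiluted matrigel polymerized 2 h at 37°C; after 6 h cell organization examined by inverted microscope, with mesh number counted as the angiogenesis read-out. Tested at 10 µM.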

A549 [8] = experiment: Induction of apoptosis in human A549 cells assessed as early apoptotic cells at 10 uM incubated for 48 hrs by annexin V FITC and propidium iodide based flow cytometry (reference value: 2.15 %); assay type: functional; how it was run: as §5
KG-1 = experiment: Antiproliferative activity against human KG1 cells assessed as reduction in cell viability incubated for 48 hrs by MTT assay; assay type: functional, cell-based; details: KG-1, 48 h; how it was run: as §4
A549 [9] = experiment: Induction of apoptosis in human A549 cells assessed as late apoptotic cells at 10 uM incubated for 48 hrs by annexin V FITC and propidium iodide based flow cytometry (reference value: 3.11 %); assay type: functional; how it was run: as §5
A549 [10] = experiment: Induction of apoptosis in human A549 cells assessed as late apoptotic cells at 5 uM incubated for 48 hrs by annexin V FITC and propidium iodide based flow cytometry (reference value: 3.11 %); assay type: functional; how it was run: as §5
A549 [11] = experiment: Induction of apoptosis in human A549 cells assessed as early apoptotic cells at 1 uM incubated for 48 hrs by annexin V FITC and propidium iodide based flow cytometry (reference value: 2.15 %); assay type: functional; how it was run: as §5
A549 [12] = experiment: Induction of apoptosis in human A549 cells assessed as viable cells at 1 uM incubated for 48 hrs by annexin V FITC and propidium iodide based flow cytometry (reference value: 94.7 %); assay type: functional; details: A549, 48 h, read-out: Activity; how it was run: as §5
[13] = biological target: T1, Matrix metalloproteinase-9; experiment: Inhibition of recombinant human MMP9 at 10 uM using thiopeptide as substrate preincubated for 30 mins followed by substrate addition and measured every min for 20 mins by colorimetric assay relative to control; how it was run: as §3
HL-60 = experiment: Antiproliferative activity against human HL60 cells assessed as reduction in cell viability incubated for 48 hrs by MTT assay; assay type: functional, cell-based; details: HL-60, 48 h; how it was run: as §4
A549 [14] = experiment: Induction of apoptosis in human A549 cells assessed as necrotic cells at 5 uM incubated for 48 hrs by annexin V FITC and propidium iodide based flow cytometry (reference value: 0.02 %); assay type: functional; how it was run: as §5
[15] = biological target: T1, Matrix metalloproteinase-9; experiment: Inhibition of recombinant human MMP9 using thiopeptide as substrate preincubated for 30 mins followed by substrate addition and measured every min for 20 mins by colorimetric assay
A549 [16] = experiment: Induction of apoptosis in human A549 cells assessed as viable cells at 10 uM incubated for 48 hrs by annexin V FITC and propidium iodide based flow cytometry (reference value: 94.7 %); assay type: functional; details: A549, 48 h, read-out: Activity; how it was run: as §5
A549 [17] = experiment: Induction of apoptosis in human A549 cells assessed as necrotic cells at 10 uM incubated for 48 hrs by annexin V FITC and propidium iodide based flow cytometry (reference value: 0.02 %); assay type: functional; how it was run: as §5
[18] = biological target: T2, 72 kDa type IV collagenase; experiment: Inhibition of recombinant human MMP2 using thiopeptide as substrate preincubated for 30 mins followed by substrate addition and measured every mins for 20 min by colorimetric assay
Target sequence in this assay (P08253 whole entry): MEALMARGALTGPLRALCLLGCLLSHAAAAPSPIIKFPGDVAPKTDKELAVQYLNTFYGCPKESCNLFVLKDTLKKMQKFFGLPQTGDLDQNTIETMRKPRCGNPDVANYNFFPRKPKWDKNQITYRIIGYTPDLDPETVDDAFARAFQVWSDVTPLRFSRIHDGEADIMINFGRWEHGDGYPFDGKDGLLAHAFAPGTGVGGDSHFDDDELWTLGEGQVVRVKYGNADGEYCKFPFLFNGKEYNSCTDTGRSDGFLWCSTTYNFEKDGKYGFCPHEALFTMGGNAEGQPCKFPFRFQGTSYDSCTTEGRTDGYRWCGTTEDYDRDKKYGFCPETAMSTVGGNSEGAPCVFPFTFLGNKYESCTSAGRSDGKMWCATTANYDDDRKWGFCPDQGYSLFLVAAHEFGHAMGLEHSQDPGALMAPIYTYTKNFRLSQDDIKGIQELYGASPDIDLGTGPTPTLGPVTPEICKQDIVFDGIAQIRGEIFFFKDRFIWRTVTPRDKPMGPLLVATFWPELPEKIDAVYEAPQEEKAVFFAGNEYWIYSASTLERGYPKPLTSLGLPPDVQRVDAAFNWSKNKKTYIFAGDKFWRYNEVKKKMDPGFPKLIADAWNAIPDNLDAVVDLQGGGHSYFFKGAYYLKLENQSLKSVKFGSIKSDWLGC

A549 [19] = experiment: Induction of apoptosis in human A549 cells assessed as late apoptotic cells at 1 uM incubated for 48 hrs by annexin V FITC and propidium iodide based flow cytometry (reference value: 3.11 %); assay type: functional; how it was run: as §5
MCF7 = experiment: Antiproliferative activity against human MCF7 cells assessed as reduction in cell viability incubated for 48 hrs by MTT assay; assay type: functional, cell-based; details: MCF7, 48 h; how it was run: as §4
A549 [20] = experiment: Inhibition of cell invasion in human A549 cells incubated for 24 hrs by crystal violet staining based matrigel migration assay; assay type: functional
How it was run: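 As the migration setup but membrane precoated with matrigel (1:10 diluted) for 2 h at 37°C: A549 pretreated 24 h at 1, 5, 10 µM, 30,000 cells in serum-free medium above, 10% FBS below, 24 h, then fixing, 0.1% crystal violet staining and counting. Three repeats, mean ± SEM.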

HUVEC [21] = experiment: Cytotoxicity against HUVEC assessed as reduction in cell viability incubated for 48 hrs by MTT assay; assay type: cell-based; details: Homo sapiens; how it was run: as §4
A549 [22] = experiment: Antiproliferative activity against human A549 cells assessed as reduction in cell viability incubated for 48 hrs by MTT assay; assay type: functional, cell-based; details: A549, 48 h; how it was run: as §4
A549 [23] = experiment: Induction of apoptosis in human A549 cells assessed as early apoptotic cells at 5 uM incubated for 48 hrs by annexin V FITC and propidium iodide based flow cytometry (reference value: 2.15 %); assay type: functional; how it was run: as §5
A549 [24] = experiment: Down regulation of MMP2 expression in human A549 cells incubated for 24 hrs by Western blot analysis; assay type: functional, cell-based; how it was run: as §2
A549 [25] = experiment: Induction of apoptosis in human A549 cells assessed as necrotic cells at 1 uM incubated for 48 hrs by annexin V FITC and propidium iodide based flow cytometry (reference value: 0.02 %); assay type: functional; how it was run: as §5
PC-3 = experiment: Antiproliferative activity against human PC3 cells assessed as reduction in cell viability incubated for 48 hrs by MTT assay; assay type: functional, cell-based; details: PC-3, 48 h; how it was run: as §4
[26] = biological target: T1, Matrix metalloproteinase-9; experiment: Inhibition of recombinant human MMP9 at 50 uM using thiopeptide as substrate preincubated for 30 mins followed by substrate addition and measured every min for 20 mins by colorimetric assay relative to control
[27] = biological target: MMP-2/MMP-9 (Homo sapiens) (UniProt P08253+P14780); experiment: Selectivity ratio of IC50 for inhibition of recombinant human MMP9 to IC50 for inhibition of recombinant human MMP2
[28] = biological target: T1, Matrix metalloproteinase-9; experiment: Inhibition of recombinant human MMP9 at 25 uM using thiopeptide as substrate preincubated for 30 mins followed by substrate addition and measured every min for 20 mins by colorimetric assay relative to control

T1 sequence (P14780 whole entry): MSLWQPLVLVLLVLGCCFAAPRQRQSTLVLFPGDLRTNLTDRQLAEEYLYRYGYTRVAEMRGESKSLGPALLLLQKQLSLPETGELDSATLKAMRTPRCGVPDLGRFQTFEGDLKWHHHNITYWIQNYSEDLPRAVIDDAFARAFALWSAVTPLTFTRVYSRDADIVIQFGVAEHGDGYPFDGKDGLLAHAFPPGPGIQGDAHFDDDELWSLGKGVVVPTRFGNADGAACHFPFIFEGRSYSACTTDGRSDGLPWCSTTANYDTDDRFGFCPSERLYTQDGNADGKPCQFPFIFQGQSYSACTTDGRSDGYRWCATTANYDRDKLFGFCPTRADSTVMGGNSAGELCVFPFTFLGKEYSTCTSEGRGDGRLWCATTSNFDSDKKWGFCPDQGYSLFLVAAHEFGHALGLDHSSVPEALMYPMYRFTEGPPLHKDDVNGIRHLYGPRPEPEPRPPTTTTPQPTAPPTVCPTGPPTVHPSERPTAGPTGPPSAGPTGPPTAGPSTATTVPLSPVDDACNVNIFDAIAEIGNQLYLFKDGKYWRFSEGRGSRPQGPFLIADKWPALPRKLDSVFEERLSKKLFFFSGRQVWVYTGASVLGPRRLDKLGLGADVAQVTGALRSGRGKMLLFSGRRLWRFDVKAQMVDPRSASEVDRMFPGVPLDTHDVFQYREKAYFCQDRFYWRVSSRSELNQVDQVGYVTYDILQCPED

- inhibition [1]: Dose-dependent effect
- inhibition [3]: 100%
- IC50 (K562): 2.3 µM
- inhibition [6]: Dose-dependent effect
- inhibition [13]: 100%
- IC50 (HL-60): 1.8 µM
- IC50 [15]: 0.66 µM
- IC50 [18]: 0.7 µM
- IC50 (MCF7): 4.6 µM
- IC50 (A549 [22]): 11 µM
- IC50 (PC-3): 8.3 µM
SMILES: O=C(CCCCCNCc1cc(Cl)c2cccnc2c1O)Nc1ccccc1
- Activity (A549 [2]): Dose-dependent effect
- viability at 5 µM (A549 [4]): 73.1%
- inhibition (A549 [5]): Dose-dependent effect
- inhibition (HUVEC [7]): Active
- Activity (A549 [8]): 21%
- IC50 (KG-1): 2.3 µM
- Activity (A549 [9]): 6.54%
- Activity (A549 [10]): 9.75%
- Activity (A549 [11]): 16.4%
- viability at 1 µM (A549 [12]): 75.8%
- Activity (A549 [14]): 0.029%
- viability at 10 µM (A549 [16]): 72.3%
- Activity (A549 [17]): 0.14%
- Activity (A549 [19]): 7.81%
- inhibition (A549 [20]): Dose-dependent effect
- IC50 (HUVEC [21]): > 50 µM
- Activity (A549 [23]): 17.1%
- Activity (A549 [24]): Dose-dependent effect
- Activity (A549 [25]): 0.031%

- inhibition [3]: 57.5%
- inhibition [26]: 35%
- inhibition [13]: 22.2%
- IC50 [15]: > 10 µM
- Ratio IC50 [27]: > 7
- IC50 [18]: 7.5 µM
- inhibition [28]: 15%
SMILES: CN(CCCCC(=O)Nc1ccc(O)c2ncccc12)c1ccccc1

— ChEMBL document CHEMBL4406825, “Design, synthesis and preliminary bioactivity evaluations of 8-hydroxyquinoline derivatives as matrix metalloproteinase (MMP) inhibitors” (Eur J Med Chem, 2019)
